For 23 compounds, IC50 and logP results are on record in ChEMBL document CHEMBL1142970, “Inhibition of secreted phospholipase A2. 4-glycerol derivatives of 4,5-dihydro-3-(4-tetradecyloxybenzyl)-1,2,4-4H-oxadiazol-5-one with broad activities” (J Med Chem, 2007).

Broadly, the IC50 is the point on the concentration scale where inhibition reaches its midpoint. A higher IC50 goes with a need for much substance. As usually defined, the logP is a log measure of how a compound divides between an organic and an aqueous phase.

Data set [1] addresses Phospholipase A2, major isoenzyme (Sus scrofa, UniProt P00592). Put plainly: Inhibition of pig group IB PLA2 by fluorimetric assay. An outline of the steps: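 Porcine pancreatic sPLA2, 60 ng per 1 mL, in 50 mM Tris-HCl pH 7.5, 100 mM NaCl, 1 mM EGTA, 0.1% fatty acid-free BSA, 2 µM pyrene substrate β-pyC-10-PG. Inhibitor in ethanol or DMSO added after BSA. Activity as µmol hydrolyzed/min/mg, giving 50%-inhibition concentration.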

The target of data set [2] is T1, Phospholipase A2, membrane associated (Homo sapiens, UniProt P14555).
T1 sequence (P14555 whole entry): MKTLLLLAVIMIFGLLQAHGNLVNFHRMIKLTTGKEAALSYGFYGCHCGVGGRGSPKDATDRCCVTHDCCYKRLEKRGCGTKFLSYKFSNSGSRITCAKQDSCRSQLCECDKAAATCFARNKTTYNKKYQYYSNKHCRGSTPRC
The data set is described as follows: Inhibition of human group IIA PLA2 by fluorimetric assay. An outline of the steps: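 Fluorimetric (Radvanyi method): 1 ng synthetic hGIIA sPLA2 in 1 mL of 50 mM Tris-HCl pH 7.5, 100 mM NaCl, 1 mM EGTA, 0.1% fatty acid-free BSA, 2 µM β-pyC-10-PG. Inhibitor added in ethanol or DMSO after BSA. Reaction started with 10 mM CaCl2 (final), fluorescence rise followed 2 min.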

A short description of data set [3]: Lipophilicity, log P of the compound. It counts as physicochemical. The following applies: octanol/water. An outline of the steps:
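log P calculated from Rekker's hydrophobic fragmental constants.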

A further data set deals with Phospholipase A2 (Homo sapiens, UniProt P04054). Put plainly: Inhibition of human group IB PLA2 in [3H]oleate-labeled Escherichia coli membrane by radiometric assay. An outline of the steps:
(§1)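 Incubation 30-60 min, time adjusted for linear hydrolysis. Stopped with 0.1 M EDTA pH 8.0/1% BSA, centrifuged 10 000g, supernatant counted. Enzyme-free controls subtracted. IC50 obtained after 10 µM screen.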

For data set [4], the target named is T1, Phospholipase A2, membrane associated. Put plainly: Inhibition of human group IIA PLA2 in [3H]oleate-labeled Escherichia coli membrane by radiometric assay. Summed up: as §1
The target of another data set is T2, Phospholipase A2 group V (Homo sapiens, UniProt P39877).
T2 sequence (P39877 whole entry): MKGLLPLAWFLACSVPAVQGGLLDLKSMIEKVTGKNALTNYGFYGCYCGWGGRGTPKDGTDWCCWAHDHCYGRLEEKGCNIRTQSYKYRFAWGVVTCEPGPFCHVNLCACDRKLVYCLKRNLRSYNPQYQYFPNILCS
Put plainly: Inhibition of human group V PLA2 in [3H]oleate-labeled Escherichia coli membrane by radiometric assay. Summed up:
as §1

Data set [5] addresses T3, Group 10 secretory phospholipase A2 (Homo sapiens, UniProt O15496).
T3 sequence (O15496 whole entry): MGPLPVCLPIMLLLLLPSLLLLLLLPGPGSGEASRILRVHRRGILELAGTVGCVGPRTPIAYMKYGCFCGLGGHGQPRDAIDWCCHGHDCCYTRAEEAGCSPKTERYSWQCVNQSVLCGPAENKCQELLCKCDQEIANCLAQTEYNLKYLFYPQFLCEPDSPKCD
The data set is described as follows: Inhibition of human group X PLA2 in [3H]oleate-labeled Escherichia coli membrane by radiometric assay. An outline of the steps:
as §1

Phospholipase A2, major isoenzyme, sequence (P00592 whole entry): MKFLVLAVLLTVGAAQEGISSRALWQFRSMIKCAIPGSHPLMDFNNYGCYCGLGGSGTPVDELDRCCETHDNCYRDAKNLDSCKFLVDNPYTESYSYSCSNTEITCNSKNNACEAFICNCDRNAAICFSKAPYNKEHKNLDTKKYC
Phospholipase A2, sequence (P04054 whole entry): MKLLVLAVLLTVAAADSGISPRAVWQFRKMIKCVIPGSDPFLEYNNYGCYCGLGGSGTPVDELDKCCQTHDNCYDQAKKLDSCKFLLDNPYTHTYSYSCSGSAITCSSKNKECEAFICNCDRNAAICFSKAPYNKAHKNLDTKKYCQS

As to `CCCCCCCCCCCCCCOc1ccc(Cc2noc(=O)[nH]2)cc1`, the IC50 is above 100 µM in data set [1] and 4 µM in data set [2]. The logP in data set [3] (read-out: LogP) was found to be 7.08.
In the case of `CCCCCCCCCCCCCCO[C@@H](COc1ccc(-c2nc(=O)o[nH]2)cc1)COC(c1ccccc1)(c1ccccc1)c1ccccc1`, the IC50 in data set [1] is above 50 µM; in data set [2] it was 0.33 µM. In addition, the logP in data set [3] worked out at 11.8.
Consider `CCCCCCCCCCCCCCOC(COCCCCCCCCCC)COc1ccc(-c2nc(=O)o[nH]2)cc1` (stereo not drawn), for which the IC50 is above 100 µM in data set [1]; 0.28 µM in data set [2]; 10 µM on Phospholipase A2; 1 µM in data set [4]; 0.55 µM on Phospholipase A2 group V; 1 µM in data set [5]. In data set [3], this compound registered a logP of 11.5.
`Cc1c(C(=O)C(N)=O)c2c(OCC(=O)O)cccc2n1Cc1ccccc1-c1ccccc1`: the IC50 is 3.3 µM on Phospholipase A2, 0.18 µM in data set [4], 0.27 µM against Phospholipase A2 group V and 4.57 µM in data set [5].
`CCCCCCCCCCCCCCOC(COc1ccc(Cc2nc(=O)o[nH]2)cc1)COc1ccc(Cc2nc(=O)o[nH]2)cc1`: the results for the IC50 in data set [1] and in data set [2] were 39.9 µM and 2.1 µM, respectively. Further, in data set [3] (read-out: LogP), the logP turned out to be 7.64.
`CCCCCCCCCCCCCCOC(COc1ccc(-c2nc(=O)o[nH]2)cc1)COc1ccc(-c2nc(=O)o[nH]2)cc1`: the IC50 in data set [1] is above 100 µM; in data set [2] it was 47.7 µM. Further, the logP in data set [3] (read-out: LogP) came to 7.05.
On the same counts, the results for `CCCCCOC(COc1ccc(Cc2noc(=O)[nH]2)cc1)COc1ccc(Cc2noc(=O)[nH]2)cc1` are above 100 µM, 30.5 µM and 2.97.
For `O=c1nc(-c2ccc(OCC(COCCCCc3ccccc3)OCCCCc3ccccc3)cc2)[nH]o1` (racemic), in that order: above 100 µM, 76.7 µM and 6.51.
`CCCCCCCOCC(COc1ccc(Cc2noc(=O)[nH]2)cc1)OCCCCCCC` (racemic): the IC50 was above 100 µM in data set [1] and 11.6 µM in data set [2]. The logP in data set [3] (read-out: LogP) stood at 7.12.
`CCCCCCCCCOCC(COc1ccc(Cc2noc(=O)[nH]2)cc1)OCCCCCCCCC` (racemic): the values for the IC50 in data set [1] and in data set [2] were above 100 µM and 2.7 µM, respectively. Besides, in data set [3], the logP was determined as 9.18.
For the compound `CCCCCCCCCCCCCCOC(CO)COc1ccc(-c2noc(=O)[nH]2)cc1` (racemic), the values for the IC50 in data set [1] and in data set [2] were above 100 µM and 56 µM, respectively. Also, the logP in data set [3] (read-out: LogP) turned out to be 6.59.
In the case of `CCCCCCCCCCCCCCOC(COc1ccc(-c2noc(=O)[nH]2)cc1)COC(c1ccccc1)c1ccccc1` (racemic), the IC50 in data set [1] turned out to be 5.6 µM; in data set [2] it was 0.28 µM; against Phospholipase A2, 18 µM; in data set [4], 5 µM; at Phospholipase A2 group V, 2 µM; in data set [5] it was 5.3 µM. The same compound gave a logP in data set [3] of 10.1.
With `CCCCCCCCCCCCCCOCC(COc1ccc(Cc2nc(=O)o[nH]2)cc1)Oc1ccc(Cc2nc(=O)o[nH]2)cc1` (racemic), the IC50 in data set [1] came out at 57.8 µM; in data set [2], 3.1 µM. In data set [3] (read-out: LogP), the logP came out at 7.64.
On the same counts, the results for `CCCCCCCCCCCCCCOC(COCc1cccc(OC)c1)COc1ccc(-c2nc(=O)o[nH]2)cc1` (racemic) are 39 µM, 2.2 µM and 8.56.
On to `CCCCCCCCCCCCCCOC(COCc1ccccc1)COc1ccc(-c2noc(=O)[nH]2)cc1` (racemic), for which the IC50 in data set [1] was above 25 µM; in data set [2], 14.8 µM; against Phospholipase A2, above 100 µM; in data set [4] it was above 100 µM; against Phospholipase A2 group V, above 100 µM; in data set [5] it was 14 µM. The logP in data set [3] (read-out: LogP) worked out at 8.48.
As for `CCCCCCCCCCCCCCOC(COCC)COc1ccc(-c2noc(=O)[nH]2)cc1` (racemic), the IC50 in data set [1] is above 40 µM; in data set [2], 29.8 µM. Further, the logP in data set [3] (read-out: LogP) stood at 7.34.
On the same counts, the results for `CCCCCCCCCCCCCCOC(COCCCCC)COc1ccc(-c2noc(=O)[nH]2)cc1` (racemic) are above 100 µM, 8.3 µM and 8.72.
Consider `CCCCCCCCCCCCCCCCCCOC(COCc1ccc(C#N)cc1)COc1ccc(Cc2noc(=O)[nH]2)cc1` (racemic), for which the IC50 was found to be 36.6 µM in data set [1]; 0.15 µM in data set [2]; 8.7 µM at Phospholipase A2; 1.15 µM in data set [4]; 1 µM against Phospholipase A2 group V; 0.9 µM in data set [5]. In addition, the logP in data set [3] was determined as 11.
`CCCCCCCCCCCCCCOC(COCCCCc1ccccc1)COc1ccc(-c2noc(=O)[nH]2)cc1` (racemic): the IC50 in data set [1] was determined as 2.2 µM; in data set [2], 0.29 µM; on Phospholipase A2, 15 µM; in data set [4], 26 µM; on Phospholipase A2 group V, 22 µM; in data set [5] it was 12 µM. The lipophilicity (logP) in data set [3] is reported as 10.
Take `CCCCCCCCCCCCCCOC(COCc1ccc(C#N)cc1)COc1ccc(Cc2nc(=O)o[nH]2)cc1` (racemic): the IC50 in data set [1] is 9.6 µM; in data set [2] it was 1.1 µM; against Phospholipase A2, 7.6 µM; in data set [4], 7.6 µM; at Phospholipase A2 group V, 1.73 µM; in data set [5], 5 µM. In addition, the logP in data set [3] (read-out: LogP) came to 8.94.
Consider `CCCCCCCCCCCCCCOC(COc1ccc(-c2noc(=O)[nH]2)cc1)COC(c1ccccc1)(c1ccccc1)c1ccccc1` (racemic), for which the IC50 is above 50 µM in data set [1]; 0.9 µM in data set [2]; 5.75 µM against Phospholipase A2; 2 µM in data set [4]; 0.66 µM on Phospholipase A2 group V; 1.25 µM in data set [5]. For the same compound, the logP in data set [3] was 11.8.
In the case of `CCCCCCCOCC(COc1ccc(-c2noc(=O)[nH]2)cc1)OCCCCCCC` (racemic), the IC50 in data set [1] was above 100 µM; in data set [2] it was 50.9 µM. In addition, in data set [3] (read-out: LogP), the logP amounted to 6.3.
For the compound `CCCCCCCCCCCCCCOCC(COc1ccc(-c2noc(=O)[nH]2)cc1)Oc1ccc(-c2noc(=O)[nH]2)cc1` (racemic), the figures for the IC50 in data set [1] and in data set [2] were 63.6 µM and 21 µM, respectively. In addition, in data set [3] (read-out: LogP), the logP was 7.05.
